Here are results for 13 compounds from PubChem BioAssay AID1483 (NMMLSC, 2009).

Some of the results follow. A number with no mark means an inactive call. The source made the active and inactive calls.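 The calls were made as follows: active = fluorescence beyond the plate control mean plus 3 SD, with a fluorescence-to-maximum score over 2 (cut at about 25 in these data); inactive = the rest.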

This assay in a line: green-channel fluorescence of compounds in CCRF-Adr cells – cell-based, 488/530 nm, flow cytometry, artefact control for ABC transporter inhibitor project, confirmation (AID 1483). The settings on record: compound autofluorescence 488/530 nm, at 6.6 µM, hits give high values. The method, boiled down:
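Test system: drug-resistant CCRF-Adr cells; Quantity: 3 million cells per mL, final in well; Benchmarks: DMSO control wells; Incubation: 10 min rotation at 25 °C; Compound: single test compound dose, 6.6 µM final; Probe or stimulus: no JC-1 substrate added, compound fluorescence only; Technique: flow cytometry, median green fluorescence at 530 ± 20 nm.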
On the technique in general: A flow cytometer gives signals particle by particle.

For the compound `C/C(=N\Nc1ncc(Cl)cc1Cl)c1ccc(S(=O)(=O)NCc2ccco2)cc1`, the fluorescence is -2.49.
As to `Cc1ccc(-n2c(SCC(=O)Nc3ncc(Cl)cc3Cl)nc3ccccc32)cc1`, the fluorescence is -0.64.
For the compound `Cc1c(CCOC(=O)CC23CC4CC(CC(C)(C4)C2)C3)sc[n+]1Cc1ccc([N+](=O)[O-])cc1`, the fluorescence was -2.94.
For the compound `COc1cccc(NC(=O)c2ccc(Cn3cc([N+](=O)[O-])cn3)o2)c1`, the fluorescence was 5.61.
Turning to `C=CCn1c(SCCOc2ccc(OC)cc2)nnc1C(NC(=O)c1ccc(OC)cc1)C(C)C` (stereo not drawn), the fluorescence was 180 (active).
To `Cc1ccc(OCC(O)CN2CCN(CC(O)COc3ccc(C)cc3Cl)CC2)c(Cl)c1` (stereo not drawn) belongs 22.4.
To `COc1ccc(C)cc1NC(=O)C(Sc1ccccc1)c1ccccc1` (stereo not drawn) belongs -2.64; to `Cc1cccc2cc(CN(Cc3cccs3)C(c3nnnn3C3CCCC3)C(C)C)c(=O)[nH]c12` (stereo not drawn), -4.84; to `COc1ccc(-n2c(C)cc(C(=O)COC(=O)c3cc(OC)c(OC)cc3NC(=O)c3cccs3)c2C)cc1`, 2.26.
The figure for `CCN1/C(=C/c2ccc3ccc(C)cc3[n+]2CC)Sc2ccccc21` is 130 (active); for `O=C(Cc1c[nH]c2ccccc12)N/N=C/c1cccc(F)c1` it is 4.76; for `CCOCC(=O)Nc1sc2c(c1C(=O)OCC)CCCC2` it is 0.31.
Regarding `CCOC(=O)c1sc(NC(=O)CSc2nnc(-c3ccco3)o2)c(C(=O)OCC)c1C`, the fluorescence was 0.61.
